Data on 4 compounds can be found in ChEMBL document CHEMBL1146735, “Synthesis and biological activity of macrocyclic taxane analogues” (Bioorg Med Chem Lett, 2004).

The nature of test [1]: Compound was evaluated for the ratio of HCT/mdr cell line to that of IC50 of HCT116 cell line. Type of test: functional, HCT-116. Put shortly:
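Resistance ratio: IC50 in the HCT116/mdr line divided by the IC50 in parental HCT116.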

The species named for test [2] is Homo sapiens. Briefly: Compound was evaluated for the inhibition of tubulin polymerization. Type of test: functional. In a few lines: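 Tubulin polymerization followed by optical density. The value is the compound concentration giving a change of 0.01 OD/h, divided by the corresponding concentration of paclitaxel.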
Test [3] relates to HCT-116. Briefly: In vitro cytotoxicity against the paclitaxel sensitive human colon carcinoma cell line HCT116. The test is classed as functional, cell-based. In a few lines: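 HCT116 cells exposed to compound for 72 h. Viability read by MTS assay and IC50 derived from it.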
The nature of test [4]: Compound was evaluated for the ratio of IC50 of A2780/tub cell line to that of IC50 of A2780 cell line. The test is classed as functional. Put shortly:
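Resistance ratio: IC50 in the A2780/tub line divided by the IC50 in parental A2780.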

Test [5] deals with A2780. As to the kind of experiment: In vitro cytotoxicity against the paclitaxel sensitive […]. The test is classed as functional, cell-based. As to conditions: Homo sapiens.
Test [6] is described as follows: Compound was evaluated for the median survival time of compound treated mice to that of median survival time of the control mice at a dose of 200 mg/kg/injection. Type of test: functional. Put shortly:
(§1)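 Balb/c × DBA/2 F1 hybrid mice implanted intraperitoneally with a 2% (w/v) brei of M109 lung carcinoma. Treatment was by intraperitoneal injection on days 5 and 8 post-implant. Survival was followed daily to about 75–90 days, with an untreated control group in each experiment. %T/C = median survival of treated mice / median survival of controls × 100.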

The nature of test [7]: Compound was evaluated for the median survival time of compound treated mice to that of median survival time of the control mice at a dose of 100 mg/kg/injection. The test is classed as functional. Put shortly:
as §1

Test [8] can be described thus: Compound was evaluated for the median survival time of compound treated mice to that of median survival time of the control mice at a dose of 120 mg/kg/injection.

As a reminder, the IC50 is the concentration at which inhibition is half-maximal. A high value points to a need for much substance. What is called T/C is the ratio of treated to control.

In the case of `CC(=O)O[C@H]1[C@@H]2CO[C@@H]2[C@@H]2OCOCCOCO[C@H]3C(=O)[C@@]2(C)[C@@H]1[C@H](OC(=O)c1ccccc1)[C@]1(O)C[C@H](OC(=O)[C@H](O)[C@@H](NC(=O)c2ccccc2)c2ccccc2)C(C)=C3C1(C)C`, the R/S ratio in test [1] was determined as 10; in test [4], 15. This compound returned a Tubulin in test [2] of 1.49. For the same compound, the IC50 came out at 3 nM in test [3] and 2.6 nM in test [5]. The compound also displayed a T/C in test [6] of 174%.

As to `CC(=O)O[C@H]1[C@@H]2CO[C@@H]2[C@@H]2OCOCCOCO[C@H]3C(=O)[C@@]2(C)[C@@H]1[C@H](OC(=O)c1ccccc1)[C@]1(O)C[C@H](OC(=O)[C@H](O)[C@@H](NC(=O)OC(C)(C)C)c2ccccc2)C(C)=C3C1(C)C`, the R/S ratio in test [1] amounted to 12; in test [4], 6. Further, the T/C in test [7] stood at 190%. The compound further registered a Tubulin in test [2] of 0.67. Further, the values for the IC50 in test [3] and in test [5] were 0.8 nM and 18.5 nM, respectively.

With `CC(=O)O[C@H]1[C@@H]2CO[C@@H]2[C@@H]2OCOCC(C)(C)COCO[C@H]3C(=O)[C@@]2(C)[C@@H]1[C@H](OC(=O)c1ccccc1)[C@]1(O)C[C@H](OC(=O)[C@H](O)[C@@H](NC(=O)c2ccccc2)c2ccccc2)C(C)=C3C1(C)C`, the R/S ratio was 11 in test [1] and 23 in test [4]. Moreover, the T/C in test [8] is listed as 118%. This compound also gave a Tubulin in test [2] of 2.87. Also, the IC50 amounted to 17.2 nM in test [3] and 18 nM in test [5].

With `CC(=O)O[C@H]1[C@@H]2CO[C@@H]2[C@@H]2OCOCCOC(=O)O[C@H]3C(=O)[C@@]2(C)[C@@H]1[C@H](OC(=O)c1ccccc1)[C@]1(O)C[C@H](OC(=O)[C@H](O)[C@@H](NC(=O)c2ccccc2)c2ccccc2)C(C)=C3C1(C)C`, the R/S ratio came out at 31 in test [1] and 32 in test [4]. This compound displayed a Tubulin in test [2] of 0.73. Moreover, the IC50 was 1.9 nM in test [3] and 2.1 nM in test [5].
